Measurements published in ChEMBL document CHEMBL1122426, “Radioiodine-labeled N,N-dimethyl-N'-(2-hydroxy-3-alkyl-5-iodobenzyl)-1,3-propanediamines for brain perfusion imaging” (J Med Chem, 1983).

How the values were obtained:
[1] = species on record: Rattus norvegicus; assay: Distribution coefficient at pH 7.4 in rat; format: ADME, organism-based
In short: (§1)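 Octanol/buffer partition: I-125 labeled diamine mixed with 3 g each of 1-octanol and 0.1 M phosphate buffer at pH 7.0 or 7.4, vortexed 3× 1 min, centrifuged 5 min. Two 0.5 g samples of each layer counted. Value is cpm/g octanol over cpm/g buffer, usually repeated three times.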

[2] = tested on: Rattus norvegicus; assay: Biodistribution of I-125 labeled compound in rat muscle, 1 hr after intravenous injection. value expressed in average % dose per organ; value may range from 11.9 to 16.0; format: ADME, organism-based, Muscle tissue; conditions: in vivo
[3] = tested on: Rattus norvegicus; assay: Biodistribution of I-125 labeled compound in rat blood, 1 hr after intravenous injection. value expressed in average % dose per organ; value may range from 1.13 to 1.60; format: ADME, organism-based; conditions: in vivo
[4] = tested on: Rattus norvegicus; assay: Biodistribution of I-125 labeled compound in rat muscle, 2 min after intravenous injection. value expressed in average % dose per organ; value may range from 7.52 to 9.77; format: ADME, organism-based, Muscle tissue; conditions: in vivo
[5] = tested on: Rattus norvegicus; assay: Biodistribution of I-125 labeled compound in rat thyroid, 2 min after intravenous injection. value expressed in average % dose per organ; value may range from 0.13 to 0.20; format: ADME, organism-based, Thyroid gland; conditions: in vivo
[6] = The protein binding ability of compound was expressed in Percent free; format: ADME; conditions: read-out: % free
In short: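 Binding to pooled human serum was measured by equilibrium dialysis. 0.4 mL serum and 0.4 mL 0.15 M phosphate buffer, pH 7.4, were separated by a membrane, and 0.025 μCi radiolabeled diamine was added on the buffer side. Cells were rotated at 37 °C for 18 h, and aliquots from both sides were weighed and counted. % free = buffer/serum radioactivity concentration ratio × 100. The membrane was also counted.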

[7] = tested on: Rattus norvegicus; assay: Biodistribution of I-125 labeled compound in rat thyroid, 1 hr after intravenous injection. value expressed in average % dose per organ; value may range from 0.18 to 0.25; format: ADME, organism-based, Thyroid gland; conditions: in vivo
[8] = tested on: Rattus norvegicus; assay: Biodistribution of I-125 labeled compound in rat brain, 1 hr after intravenous injection. value expressed in average % dose per organ; value may range from 1.39 to 1.47; format: ADME, organism-based; conditions: in vivo
[9] = tested on: Rattus norvegicus; assay: Biodistribution of I-125 labeled compound in rat heart, 1 hr after intravenous injection. value expressed in average % dose per organ; value may range from 1.54 to 1.76; format: ADME, organism-based; conditions: in vivo
[10] = tested on: Rattus norvegicus; assay: Biodistribution of I-125 labeled compound in rat heart, 2 min after intravenous injection. value expressed in average % dose per organ; value may range from 1.95 to 2.54; format: ADME, organism-based; conditions: in vivo
[11] = tested on: Rattus norvegicus; assay: Biodistribution of I-125 labeled compound in rat liver, 2 min after intravenous injection. value expressed in average % dose per organ; value may range from 8.10 to 8.95; format: ADME, organism-based; conditions: in vivo
[12] = tested on: Rattus norvegicus; assay: Biodistribution of I-125 labeled compound in rat lungs, 2 min after intravenous injection. value expressed in average % dose per organ; value may range from 36.9 to 42.9; format: ADME, organism-based, Lung; conditions: in vivo
[13] = tested on: Rattus norvegicus; assay: Biodistribution of I-125 labeled compound in rat lungs, 1 hr after intravenous injection. value expressed in average % dose per organ; value may range from 14.0 to 17.9; format: ADME, organism-based, Lung; conditions: in vivo
[14] = tested on: Rattus norvegicus; assay: Biodistribution of I-125 labeled compound in rat brain to blood ratio, 2 m in after intravenous injection. value expressed in % dose per gram ratio; format: ADME, organism-based
In short: (§2)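 Rats given I-125 diamine iv; tissue activity at 2 min or 1 h compared with diluted injected-dose aliquots. % dose per gram approximated as % dose per organ divided by mean organ weight (brain 1.65 g; blood 18 g). Ratio taken from the per-gram values.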

[15] = tested on: Rattus norvegicus; assay: Biodistribution of I-125 labeled compound in rat blood, 2 min after intravenous injection. value expressed in average % dose per organ; value may range from 4.84 to 5.25; format: ADME, organism-based; conditions: in vivo
[16] = species on record: Rattus norvegicus; assay: Distribution coefficient at pH 7.0 in rat; format: ADME, organism-based; in short: as §1
[17] = tested on: Rattus norvegicus; assay: Biodistribution of I-125 labeled compound in rat brain, 2 min after intravenous injection. value expressed in average % dose per organ; value may range from 1.28 to 1.56; format: ADME, organism-based; conditions: in vivo
[18] = tested on: Rattus norvegicus; assay: Biodistribution of I-125 labeled compound in rat liver, 1 hr after intravenous injection. value expressed in average % dose per organ; value may range from 8.10 to 10.6; format: ADME, organism-based; conditions: in vivo
[19] = tested on: Rattus norvegicus; assay: Biodistribution of I-125 labeled compound in rat brain to blood ratio, 1 hr after intravenous injection. value expressed in % dose per gram ratio; format: ADME, organism-based; in short: as §2
[20] = tested on: Rattus norvegicus; assay: Biodistribution of I-125 labeled compound in rat muscle, 1 hr after intravenous injection. value expressed in average % dose per organ; value may range from 11.0 to 15. 8; format: ADME, organism-based, Muscle tissue; conditions: in vivo
[21] = tested on: Rattus norvegicus; assay: Biodistribution of I-125 labeled compound in rat thyroid, 1 hr after intravenous injection. value expressed in average% dose per organ; value may range from 0.19 to 0.25; format: ADME, organism-based, Thyroid gland; conditions: in vivo
[22] = tested on: Rattus norvegicus; assay: Biodistribution of I-125 labeled compound in rat lungs, 1 hr after intravenous injection. value expressed in average % dose per organ; value may range from 15.1 to 17.1; format: ADME, organism-based, Lung; conditions: in vivo
[23] = tested on: Rattus norvegicus; assay: Biodistribution of I-125 labeled compound in rat blood, 2 min after intravenous injection. value expressed in average % dose per organ; value may range from 3.95 to 6.09; format: ADME, organism-based; conditions: in vivo
[24] = tested on: Rattus norvegicus; assay: Biodistribution of I-125 labeled compound in rat brain, 1 hr after intravenous injection. value expressed in average % dose per organ; value may range from 0.95 to 1.00; format: ADME, organism-based; conditions: in vivo
[25] = tested on: Rattus norvegicus; assay: Biodistribution of I-125 labeled compound in rat brain to blood ratio, 2 min after intravenous injection. value expressed in % dose per gram ratio; format: ADME, organism-based; in short: as §2
[26] = tested on: Rattus norvegicus; assay: Biodistribution of I-125 labeled compound in rat blood, 1 hr after intravenous injection. value expressed in average % dose per organ; value may range from 1.64 to 1.91; format: ADME, organism-based; conditions: in vivo
[27] = tested on: Rattus norvegicus; assay: Biodistribution of I-125 labeled compound in rat liver, 1 hr after intravenous injection. value expressed in average % dose per organ; value may range from 11.0 to 13.4; format: ADME, organism-based; conditions: in vivo
[28] = tested on: Rattus norvegicus; assay: Biodistribution of I-125 labeled compound in rat heart, 1 hr after intravenous injection. value expressed in average % dose per organ; value may range from 2.29 to 2.35; format: ADME, organism-based; conditions: in vivo
[29] = tested on: Rattus norvegicus; assay: Biodistribution of I-125 labeled compound in rat muscle, 2 min after intravenous injection. value expressed in average % dose per organ; value may range from 5.95 to 6.51; format: ADME, organism-based, Muscle tissue; conditions: in vivo
[30] = tested on: Rattus norvegicus; assay: Biodistribution of I-125 labeled compound in rat lungs, 2 min after intravenous injection. value expressed in average % dose per organ; value may range from 31.6 to 34.0; format: ADME, organism-based, Lung; conditions: in vivo
[31] = tested on: Rattus norvegicus; assay: Biodistribution of I-125 labeled compound in rat […] ratio, 1 hr after intravenous injection. value expressed in % dose per gram ratio; format: ADME, organism-based; conditions: in vivo
[32] = tested on: Rattus norvegicus; assay: Biodistribution of I-125 labeled compound in rat liver, 2 min after intravenous injection. value expressed in average % dose per organ; value may range from 12.3 to 15.0; format: ADME, organism-based; conditions: in vivo
[33] = tested on: Rattus norvegicus; assay: Biodistribution of I-125 labeled compound in rat brain, 2 min after intravenous injection. value expressed in average% dose per organ; value may range from 0.85 to 1.01; format: ADME, organism-based; conditions: in vivo
[34] = tested on: Rattus norvegicus; assay: Biodistribution of I-125 labeled compound in rat thyroid, 2 min after intravenous injection. value expressed in average % dose per organ; value may range from 0.13 to 0.19; format: ADME, organism-based, Thyroid gland; conditions: in vivo
[35] = tested on: Rattus norvegicus; assay: Biodistribution of I-125 labeled compound in rat heart, 2 min after intravenous injection. value expressed in average % dose per organ; value may range from 2.13 to 2.96; format: ADME, organism-based; conditions: in vivo

## CCC(C)c1cc(I)cc(CNCCCN(C)C)c1O (stereo not drawn)
[1]
  Distribution coefficient: 389
[2]
  Average dose per organ: 13.3%
[3]
  Average dose per organ: 1.33%
[4]
  Average dose per organ: 8.38%
[5]
  Average dose per organ: 0.16%
[6]
  fraction unbound: 0.0762
[7]
  Average dose per organ: 0.22%
[8]
  Average dose per organ: 1.43%
[9]
  Average dose per organ: 1.68%
[10]
  Average dose per organ: 2.15%
[11]
  Average dose per organ: 8.65%
[12]
  Average dose per organ: 39.8%
[13]
  Average dose per organ: 15.8%
[14]
  Ratio: 2.96%
[15]
  Average dose per organ: 5.05%
[16]
  Distribution coefficient: 77.4
[17]
  Average dose per organ: 1.39%
[18]
  Average dose per organ: 9.74%
[19]
  Ratio: 11.5%

## CN(C)CCCNCc1cc(I)cc(C2CCCCC2)c1O
[1]
  Distribution coefficient: 468
[20]
  Average dose per organ: 13.4%
[21]
  Average dose per organ: 0.22%
[22]
  Average dose per organ: 16.3%
[23]
  Average dose per organ: 5.3%
[24]
  Average dose per organ: 0.97%
[25]
  Ratio: 1.91%
[26]
  Average dose per organ: 1.74%
[6]
  fraction unbound: 0.0517
[27]
  Average dose per organ: 12.4%
[28]
  Average dose per organ: 2.33%
[29]
  Average dose per organ: 6.17%
[30]
  Average dose per organ: 33%
[31]
  Ratio: 5.99%
[32]
  Average dose per organ: 13.8%
[16]
  Distribution coefficient: 260
[33]
  Average dose per organ: 0.94%
[34]
  Average dose per organ: 0.16%
[35]
  Average dose per organ: 2.51%
